Data on seven compounds can be found in paper PMC5554913 (ACS Medicinal Chemistry Letters, 2017).

Data set [1] can be described thus: Metabolic stability in pooled mouse liver microsomes. The format is in vitro ADME. The following applies: microsome T1/2, mouse microsomes. An outline of the steps:
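Half-life of test compound measured in mouse liver microsomes. Testosterone and dextromethorphan HBr were run alongside as controls and had to fall within acceptable ranges.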
On the technique in general: Liver microsomes are a subcellular fraction often used to study metabolism.

In data set [2] the test system is human lymphoblasts (CRL-8155). The data set can be described thus: Mammalian cell growth inhibition. The format is cell-based. The following applies: CRL-8155 cell line.
The subject of a further data set is Hep G2 cell line. The data set can be described thus: Cytotoxicity on Hep G2 cell line. The data set is classed as cell-based.
The test system of data set [3] is T. brucei brucei strain BF427. The data set can be described thus: T. brucei growth inhibition. The format is cell-based. The following applies: for improvement in potency compared to compound 1: T. brucei EC50 vs compound 1.
The test system of data set [4] is T. brucei rhodesiense STIB900. The data set can be described thus: Mouse efficacy model of acute T. brucei infection. The data set is classed as in vivo. The following applies: five mice, T. brucei rhodesiense STIB900, 50 mg/kg oral gavage b.i.d. days 2-5. An outline of the steps: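 Mice were infected with T. brucei rhodesiense STIB900 on day 0 and placed in groups of five. Test compound was given at 50 mg/kg by oral gavage twice daily on days 2–5, with a vehicle-treated group. Cure meant no detectable parasitemia […] through 60 days postinfection.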

A further data set concerns the target CYP3A4 (Homo sapiens, UniProt P08684). The data set can be described thus: CYP3A4 inhibition. The data set is classed as in vitro ADME.

Molecules are shown by their SMILES.

Chain of CYP3A4 (P08684 whole entry, species assumed): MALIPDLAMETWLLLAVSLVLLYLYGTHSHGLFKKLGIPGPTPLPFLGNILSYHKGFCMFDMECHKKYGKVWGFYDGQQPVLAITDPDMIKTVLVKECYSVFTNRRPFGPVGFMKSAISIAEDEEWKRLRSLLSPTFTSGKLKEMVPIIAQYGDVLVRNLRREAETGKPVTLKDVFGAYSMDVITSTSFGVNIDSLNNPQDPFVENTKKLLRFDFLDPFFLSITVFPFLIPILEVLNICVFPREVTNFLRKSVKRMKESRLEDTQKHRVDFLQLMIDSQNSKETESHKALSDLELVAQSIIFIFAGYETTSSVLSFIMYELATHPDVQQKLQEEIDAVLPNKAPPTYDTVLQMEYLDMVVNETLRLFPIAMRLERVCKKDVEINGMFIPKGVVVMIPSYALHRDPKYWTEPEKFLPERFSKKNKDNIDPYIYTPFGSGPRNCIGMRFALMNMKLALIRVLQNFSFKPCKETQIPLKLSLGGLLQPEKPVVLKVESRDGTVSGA

For `C[C@]12CC[C@H]3[C@@H](CCC4=CC(=O)CC[C@@]43C)[C@@H]1CC[C@@H]2O` [Testosterone], in data set [1], the half-life (in general, how long it takes for the measured level to halve) at 1.5 µM turned out to be 3.97 min.

With `COc1ccc(N2C(=O)CN(Cc3ccccc3)C2=S)cc1Cl` [Compound 1], the “cytotoxicity on CRL-8155” value in data set [2] is recorded as “no detected cytotoxicity”. Also, in the data set on Hep G2 cell line, the “cytotoxicity on Hep G2” value is “no detected cytotoxicity”.

In the case of `COc1ccc(N2C(=O)CN(Cc3cccc(F)c3)C2=S)cc1Cl` [Compound 40], in data set [3] (T. brucei EC50 vs compound 39), the “decrease in potency compared to 39” value was 18 fold.

Regarding `COc1ccc2c(c1)[C@]13CCCC[C@@H]1[C@H](C2)N(C)CC3` [dextromethorphan HBr], the half-life at 1.5 µM in data set [1] was found to be 9.51 min.

For the compound `COc1ccc(N2C(=O)CN(Cc3ccccc3)C2=S)cc1N(C)C` [Compound 37], the “drop in activity compared to 36” value in data set [3] (T. brucei EC50 vs compound 36) amounted to 30 fold.

For `COc1cc(N2C(=O)CN(Cc3ccc(F)cc3Cl)C2=S)ccc1N(C)C` [Compound 76, 1-(2-chloro-4-fluorobenzyl)-3-(4-dimethylamino-3-methoxyphenyl)-2-thiohydantoin], the “improvement in potency compared to compound 1” value in data set [3] is reported as more than 100 fold. Besides, the “cures (absence of detectable parasitemia for 60 days postinfection)” value in data set [4] is 5/5.

Regarding `CN(C)c1ccc(N2C(=O)CN(Cc3ccc(F)cc3)C2=S)cc1Cl` [Compound 68, 1-(4-fluorobenzyl)-3-(4-dimethylamino-3-chlorophenyl)-2-thiohydantoin], in data set [3], the “improvement in potency compared to compound 1” value was more than 100 fold. Besides, inhibition against CYP3A4 was half-maximal at 12.8 µM (IC50). In addition, in data set [4], the “cures (absence of detectable parasitemia for 60 days postinfection)” value is given as 5/5.
